Each block holds one compound with its values, some of them ahead of it.
Columns and labels:
[1] = Drug level in human HeLa cells treated with (E)-3-(3-(N-phenylsulfamoyl)phenyl)-N-(4-(4,4,5,5-tetramethyl-1,3,2-dioxaborolan-2-yl)benzyloxy)acrylamide measured after 1 to 6 days by UHPLC-MS/MS analysis; type: ADME, cell-based
How it was run: (§1)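 MDA-MB-231 or HeLa cells were incubated with the pinacol boronate prodrug, and culture medium was sampled daily from day 1 to day 6. The prodrug, boronic acid forms and belinostat were separated, identified and quantified by HPLC coupled to an Orbitrap mass spectrometer. Results are in ng/mL as mean ± SEM of triplicate experiments.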

[2] = Drug level in human MDA-MB-231 cells treated with (E)-3-(3-(N-phenylsulfamoyl)phenyl)-N-(4-(4,4,5,5-tetramethyl-1,3,2-dioxaborolan-2-yl)benzyloxy)acrylamide measured after 1 to 6 days by UHPLC-MS/MS analysis; type: ADME, cell-based; how it was run: as §1
MDA-MB-231 [3] = experiment: Antiproliferative activity against human MDA-MB-231 cells after 72 hrs by resazurin dye based fluorescence assay; type: functional, cell-based; conditions: MDA-MB-231, 72 h
A549 = experiment: Antiproliferative activity against human A549 cells after 72 hrs by resazurin dye based fluorescence assay; type: functional, cell-based; conditions: A549, 72 h
HeLa [4] = experiment: Antiproliferative activity against human HeLa cells after 72 hrs by resazurin dye based fluorescence assay; type: functional, cell-based
Mus musculus = experiment: Toxicity in ovariectomized nu/nu mouse implanted with human MCF7 cells assessed as effect on body weight at 10 mg/kg, sc administered once daily for 22 days; type: organism-based; conditions: in vivo, 528 h
How it was run: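 MCF-7 xenograft in mice, dosed 10 mg/kg/day by subcutaneous injection alongside a vehicle group. Treatment ran 22 days. Body weights were compared with the vehicle group, and tumour volume was measured over the same period. At the end, mice were sacrificed and tumours removed.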

MCF7 [5] = experiment: Antitumor activity against human MCF7 cells implanted in ovariectomized nu/nu mouse assessed as tumor volume at 10 mg/kg, sc administered once daily for 22 days measured post last dose relative to control; type: functional
MCF7 [6] = experiment: Antitumor activity against human MCF7 cells implanted in ovariectomized nu/nu mouse assessed as tumor volume at 10 mg/kg, sc administered once daily for 22 days measured post last dose (reference value: 869 +/- 173 mm3); type: functional
[7] = Drug uptake in tumor of ovariectomized nu/nu mouse implanted with human MCF7 cells at 10 mg/kg, sc administered once daily for 22 days measured post last dose by HPLC-MS/MS analysis; type: ADME, organism-based, Neoplasm; conditions: female, read-out: Drug uptake
How it was run: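 After 22 days of 10 mg/kg/day subcutaneous dosing in MCF-7 xenograft mice, animals were sacrificed. Tumours were excised, homogenized and extracted, then analysed by HPLC–MS/MS for belinostat and the free boronic acid. Results are expressed as ng/g tissue.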

MCF-10A = experiment: Cytotoxicity against human MCF10A cells assessed as reduction in cell proliferation at 10 uM after 72 hrs by resazurin dye based fluorescence assay
MCF7 [8] = experiment: Antitumor activity against human MCF7 cells implanted in ovariectomized nu/nu mouse assessed as tumor growth inhibition at 10 mg/kg, sc administered once daily for 22 days measured post last dose relative to control; type: functional; conditions: 528 h, read-out: TGI
MCF7 [9] = experiment: Antitumor activity against human MCF7 cells implanted in ovariectomized nu/nu mouse assessed as tumor volume at 10 mg/kg, sc administered once daily for 22 days measured on day 12 during compound dosing (reference value: 869 +/- 173 mm3); type: functional
MCF7 [10] = experiment: Antiproliferative activity against human MCF7 cells after 72 hrs by resazurin dye based fluorescence assay; type: functional, cell-based; conditions: MCF7, 72 h
MCF7 [11] = experiment: Antitumor activity against human MCF7 cells implanted in ovariectomized nu/nu mouse assessed as tumor weight at 10 mg/kg, sc administered once daily for 22 days measured post last dose (reference value: 743 +/- 142 mg); type: functional
HeLa [12] = experiment: Prodrug conversion in human HeLa cells assessed as (E)-3-((3-(3-(N-phenylsulfamoyl)phenyl)acrylamidooxy)methyl)phenylboronic acid level after 6 days by UHPLC-MS/MS analysis; type: ADME, cell-based; conditions: 144 h; how it was run: as §1
HeLa [13] = experiment: Prodrug conversion in human HeLa cells assessed as (E)-3-((3-(3-(N-phenylsulfamoyl)phenyl)acrylamidooxy)methyl)phenylboronic acid level after 5 days by UHPLC-MS/MS analysis; type: ADME, cell-based; conditions: 120 h; how it was run: as §1
HeLa [14] = experiment: Prodrug conversion in human HeLa cells assessed as belinostat level after 6 days by UHPLC-MS/MS analysis; type: ADME, cell-based; conditions: 144 h; how it was run: as §1
MDA-MB-231 [15] = experiment: Prodrug conversion in human MDA-MB-231 cells assessed as belinostat level after 1 day by UHPLC-MS/MS analysis; type: ADME, cell-based; conditions: mda-mb-231, 24 h; how it was run: as §1
MDA-MB-231 [16] = experiment: Prodrug conversion in human MDA-MB-231 cells assessed as belinostat level after 5 days by UHPLC-MS/MS analysis; type: ADME, cell-based; conditions: mda-mb-231, 120 h; how it was run: as §1
HeLa [17] = experiment: Prodrug conversion in human HeLa cells assessed as (E)-3-((3-(3-(N-phenylsulfamoyl)phenyl)acrylamidooxy)methyl)phenylboronic acid level after 1 day by UHPLC-MS/MS analysis; type: ADME, cell-based; conditions: 24 h; how it was run: as §1
HeLa [18] = experiment: Prodrug conversion in human HeLa cells assessed as belinostat level after 2 days by UHPLC-MS/MS analysis; type: ADME, cell-based; conditions: 48 h; how it was run: as §1
HeLa [19] = experiment: Prodrug conversion in human HeLa cells assessed as (E)-3-((3-(3-(N-phenylsulfamoyl)phenyl)acrylamidooxy)methyl)phenylboronic acid level after 3 days by UHPLC-MS/MS analysis; type: ADME, cell-based; conditions: 72 h; how it was run: as §1
MDA-MB-231 [20] = experiment: Prodrug conversion in human MDA-MB-231 cells assessed as (E)-3-((3-(3-(N-phenylsulfamoyl)phenyl)acrylamidooxy)methyl)phenylboronic acid level after 3 days by UHPLC-MS/MS analysis; type: ADME, cell-based; conditions: mda-mb-231, 72 h; how it was run: as §1
MDA-MB-231 [21] = experiment: Prodrug conversion in human MDA-MB-231 cells assessed as belinostat level after 3 days by UHPLC-MS/MS analysis; type: ADME, cell-based; conditions: mda-mb-231, 72 h; how it was run: as §1
MDA-MB-231 [22] = experiment: Prodrug conversion in human MDA-MB-231 cells assessed as (E)-3-((3-(3-(N-phenylsulfamoyl)phenyl)acrylamidooxy)methyl)phenylboronic acid level after 1 day by UHPLC-MS/MS analysis; type: ADME, cell-based; conditions: mda-mb-231, 24 h; how it was run: as §1
HeLa [23] = experiment: Prodrug conversion in human HeLa cells assessed as (E)-3-((3-(3-(N-phenylsulfamoyl)phenyl)acrylamidooxy)methyl)phenylboronic acid level after 2 days by UHPLC-MS/MS analysis; type: ADME, cell-based; conditions: 48 h; how it was run: as §1
MDA-MB-231 [24] = experiment: Prodrug conversion in human MDA-MB-231 cells assessed as belinostat level after 6 days by UHPLC-MS/MS analysis; type: ADME, cell-based; conditions: mda-mb-231, 144 h; how it was run: as §1
MDA-MB-231 [25] = experiment: Prodrug conversion in human MDA-MB-231 cells assessed as belinostat level after 4 days by UHPLC-MS/MS analysis; type: ADME, cell-based; conditions: mda-mb-231, 96 h; how it was run: as §1
MDA-MB-231 [26] = experiment: Prodrug conversion in human MDA-MB-231 cells assessed as (E)-3-((3-(3-(N-phenylsulfamoyl)phenyl)acrylamidooxy)methyl)phenylboronic acid level after 4 days by UHPLC-MS/MS analysis; type: ADME, cell-based; conditions: mda-mb-231, 96 h; how it was run: as §1
MDA-MB-231 [27] = experiment: Prodrug conversion in human MDA-MB-231 cells assessed as (E)-3-((3-(3-(N-phenylsulfamoyl)phenyl)acrylamidooxy)methyl)phenylboronic acid level after 6 days by UHPLC-MS/MS analysis; type: ADME, cell-based; conditions: mda-mb-231, 144 h; how it was run: as §1
HeLa [28] = experiment: Prodrug conversion in human HeLa cells assessed as belinostat level after 3 days by UHPLC-MS/MS analysis; type: ADME, cell-based; conditions: 72 h; how it was run: as §1
HeLa [29] = experiment: Prodrug conversion in human HeLa cells assessed as belinostat level after 4 days by UHPLC-MS/MS analysis; type: ADME, cell-based; conditions: 96 h; how it was run: as §1
HeLa [30] = experiment: Prodrug conversion in human HeLa cells assessed as belinostat level after 5 days by UHPLC-MS/MS analysis; type: ADME, cell-based; conditions: 120 h; how it was run: as §1
MDA-MB-231 [31] = experiment: Prodrug conversion in human MDA-MB-231 cells assessed as (E)-3-((3-(3-(N-phenylsulfamoyl)phenyl)acrylamidooxy)methyl)phenylboronic acid level after 5 days by UHPLC-MS/MS analysis; type: ADME, cell-based; conditions: mda-mb-231, 120 h; how it was run: as §1
HeLa [32] = experiment: Prodrug conversion in human HeLa cells assessed as (E)-3-((3-(3-(N-phenylsulfamoyl)phenyl)acrylamidooxy)methyl)phenylboronic acid level after 4 days by UHPLC-MS/MS analysis; type: ADME, cell-based; conditions: 96 h; how it was run: as §1
MDA-MB-231 [33] = experiment: Prodrug conversion in human MDA-MB-231 cells assessed as belinostat level after 2 days by UHPLC-MS/MS analysis; type: ADME, cell-based; conditions: mda-mb-231, 48 h; how it was run: as §1
MDA-MB-231 [34] = experiment: Prodrug conversion in human MDA-MB-231 cells assessed as (E)-3-((3-(3-(N-phenylsulfamoyl)phenyl)acrylamidooxy)methyl)phenylboronic acid level after 2 days by UHPLC-MS/MS analysis; type: ADME, cell-based; conditions: mda-mb-231, 48 h; how it was run: as §1
HeLa [35] = experiment: Prodrug conversion in human HeLa cells assessed as belinostat level after 1 day by UHPLC-MS/MS analysis; type: ADME, cell-based; conditions: 24 h; how it was run: as §1

Drug metabolism [1]: Metabolite_Detected
Drug metabolism [2]: Metabolite_Detected
Compound: O=C(/C=C/c1cccc(S(=O)(=O)Nc2ccccc2)c1)NOCc1ccc(B(O)O)cc1

IC50 (MDA-MB-231 [3]): 2200 nM
IC50 (A549): 6580 nM
IC50 (HeLa [4]): 12900 nM
Compound: O=C(/C=C/c1cccc(S(=O)(=O)Nc2ccccc2)c1)NOCc1cccc(B(O)O)c1

IC50 (MDA-MB-231 [3]): 62 nM
IC50 (A549): 77 nM
concentration at 528 h [7]: 23.4 ng/g
IC50 (MCF7 [10]): 96 nM
IC50 (HeLa [4]): 87 nM
Compound: O=C(/C=C/c1cccc(S(=O)(=O)Nc2ccccc2)c1)NO [BELINOSTAT]
Activity (Mus musculus): Non-Toxic
T/C (MCF7 [5]): 22.3%
Activity (MCF7 [6]): 194 mm3
Activity (MCF-10A): Non-Toxic
inhibition in vivo at 10 mg/kg (MCF7 [8]): 77.7%
Activity (MCF7 [9]): 167 mm3
Activity (MCF7 [11]): 167 mg

Drug metabolism (HeLa [12]): 66.6 ng/mL
Drug metabolism (HeLa [13]): 97.2 ng/mL
Drug metabolism (HeLa [14]): Metabolite_Notdetected
Drug metabolism (MDA-MB-231 [15]): Metabolite_Notdetected
Drug metabolism (MDA-MB-231 [16]): Metabolite_Notdetected
Drug metabolism (HeLa [17]): 303.2 ng/mL
Drug metabolism (HeLa [18]): Metabolite_Notdetected
Drug metabolism (HeLa [19]): 147.9 ng/mL
Drug metabolism (MDA-MB-231 [20]): 199 ng/mL
Drug metabolism (MDA-MB-231 [21]): Metabolite_Notdetected
Drug metabolism (MDA-MB-231 [22]): 359.1 ng/mL
Drug metabolism (HeLa [23]): 188.6 ng/mL
Drug metabolism (MDA-MB-231 [24]): Metabolite_Notdetected
Drug metabolism (MDA-MB-231 [25]): Metabolite_Notdetected
IC50 (MDA-MB-231 [3]): 2030 nM
Drug metabolism (MDA-MB-231 [26]): 198.8 ng/mL
IC50 (A549): 3600 nM
Drug metabolism (MDA-MB-231 [27]): 155.8 ng/mL
Drug metabolism (HeLa [28]): Metabolite_Notdetected
Drug metabolism (HeLa [29]): Metabolite_Notdetected
Drug metabolism (HeLa [30]): Metabolite_Notdetected
Drug metabolism (MDA-MB-231 [31]): 168.5 ng/mL
Drug metabolism (HeLa [32]): 134.7 ng/mL
Drug metabolism (MDA-MB-231 [33]): Metabolite_Notdetected
IC50 (HeLa [4]): 8320 nM
Drug metabolism (MDA-MB-231 [34]): 262.9 ng/mL
Drug metabolism (HeLa [35]): Metabolite_Notdetected
Compound: CC1(C)OB(c2cccc(CONC(=O)/C=C/c3cccc(S(=O)(=O)Nc4ccccc4)c3)c2)OC1(C)C
